Data on 26 molecules can be found in ChEMBL document CHEMBL1156153, “Novel benzofuran-3-one indole inhibitors of PI3 kinase-alpha and the mammalian target of rapamycin: hit to lead studies” (Bioorg Med Chem Lett, 2010).

Data set [1] can be described thus: Aqueous solubility at pH 7.4. The data set is classed as physicochemical. The method in brief: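 Aqueous solubility measured at pH 7.4, reported in µg/mL.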
The target in data set [2] is Phosphatidylinositol 4,5-bisphosphate 3-kinase catalytic subunit gamma isoform (Homo sapiens, UniProt P48736). Put plainly: Inhibition of PI3Kgamma. A digest of the protocol:
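Fluorescence polarization assays for PI3K-α (p110α) and PI3K-γ (p110γ) monitored PIP3 production.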

The next data set relates to Caco-2. Description: Antiproliferative activity against human Caco-2 cells. The data set is classed as functional, cell-based. The method in brief: (§1)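 Cell growth density monitored in Caco-2 (epithelial colorectal adenocarcinoma), LoVo (colon carcinoma) and PC3MM2/PC3 (prostate cancer) cultures; IC50 from means of two experiments.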
A further data set has as its system PC-3. Description: Antiproliferative activity against human PC3 cells. The class given is functional, cell-based. The method in brief: as §1
The target of data set [3] is Serine/threonine-protein kinase mTOR (Homo sapiens, UniProt P42345). Description: Inhibition of mTOR. A digest of the protocol: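 DELFIA-format mTOR kinase assay monitoring phosphorylation of His6-S6K substrate.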
Data set [4] has as its target Phosphatidylinositol 4,5-bisphosphate 3-kinase catalytic subunit alpha isoform (Homo sapiens, UniProt P42336). Description: Inhibition of PI3Kalpha.
The test system of the next data set is LoVo. Put plainly: Antiproliferative activity against human LoVo cells. The data set is classed as functional, cell-based. A digest of the protocol:
as §1

Another data set concerns the target CYP3A4 (Homo sapiens, UniProt P08684). Description: Inhibition of CYP3A4 at 3 uM. The data set is classed as ADME.
Data set [5] in a line: Inhibition of PI3K in human PC3 cells assessed as inhibition AKT phosphorylation after 6 hrs by densitometry. The data set is classed as cell-based. The following applies: PC-3, 6 h. The method in brief:
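PC-3 prostate cancer cells exposed to DMSO, 10 µM […] as positive control, or graded doses of test agent for 6 h. Lysates immunoblotted for Akt phosphorylated at Thr308 and for p-4EBP1. Inhibition assessed by densitometry of the p-Akt blots.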

The structures appear in SMILES notation. Values after ≈ are worked out from the molar mass of the structure shown.

Sequence of CYP3A4 (P08684 whole entry): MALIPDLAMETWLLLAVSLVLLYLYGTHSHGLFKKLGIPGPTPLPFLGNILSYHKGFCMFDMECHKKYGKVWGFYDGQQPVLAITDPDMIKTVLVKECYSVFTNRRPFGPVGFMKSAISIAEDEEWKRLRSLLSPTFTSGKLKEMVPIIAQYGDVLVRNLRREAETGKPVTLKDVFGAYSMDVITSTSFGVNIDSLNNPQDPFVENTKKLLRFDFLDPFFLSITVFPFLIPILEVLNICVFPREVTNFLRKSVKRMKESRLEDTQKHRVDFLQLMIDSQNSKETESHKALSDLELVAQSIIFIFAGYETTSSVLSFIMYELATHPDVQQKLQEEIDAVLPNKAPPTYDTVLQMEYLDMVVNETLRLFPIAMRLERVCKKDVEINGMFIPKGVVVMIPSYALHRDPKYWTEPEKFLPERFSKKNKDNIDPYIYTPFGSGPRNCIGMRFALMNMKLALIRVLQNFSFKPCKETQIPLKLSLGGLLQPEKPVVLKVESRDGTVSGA
Sequence of Phosphatidylinositol 4,5-bisphosphate 3-kinase catalytic subunit gamma isoform (P48736 whole entry, canonical isoform): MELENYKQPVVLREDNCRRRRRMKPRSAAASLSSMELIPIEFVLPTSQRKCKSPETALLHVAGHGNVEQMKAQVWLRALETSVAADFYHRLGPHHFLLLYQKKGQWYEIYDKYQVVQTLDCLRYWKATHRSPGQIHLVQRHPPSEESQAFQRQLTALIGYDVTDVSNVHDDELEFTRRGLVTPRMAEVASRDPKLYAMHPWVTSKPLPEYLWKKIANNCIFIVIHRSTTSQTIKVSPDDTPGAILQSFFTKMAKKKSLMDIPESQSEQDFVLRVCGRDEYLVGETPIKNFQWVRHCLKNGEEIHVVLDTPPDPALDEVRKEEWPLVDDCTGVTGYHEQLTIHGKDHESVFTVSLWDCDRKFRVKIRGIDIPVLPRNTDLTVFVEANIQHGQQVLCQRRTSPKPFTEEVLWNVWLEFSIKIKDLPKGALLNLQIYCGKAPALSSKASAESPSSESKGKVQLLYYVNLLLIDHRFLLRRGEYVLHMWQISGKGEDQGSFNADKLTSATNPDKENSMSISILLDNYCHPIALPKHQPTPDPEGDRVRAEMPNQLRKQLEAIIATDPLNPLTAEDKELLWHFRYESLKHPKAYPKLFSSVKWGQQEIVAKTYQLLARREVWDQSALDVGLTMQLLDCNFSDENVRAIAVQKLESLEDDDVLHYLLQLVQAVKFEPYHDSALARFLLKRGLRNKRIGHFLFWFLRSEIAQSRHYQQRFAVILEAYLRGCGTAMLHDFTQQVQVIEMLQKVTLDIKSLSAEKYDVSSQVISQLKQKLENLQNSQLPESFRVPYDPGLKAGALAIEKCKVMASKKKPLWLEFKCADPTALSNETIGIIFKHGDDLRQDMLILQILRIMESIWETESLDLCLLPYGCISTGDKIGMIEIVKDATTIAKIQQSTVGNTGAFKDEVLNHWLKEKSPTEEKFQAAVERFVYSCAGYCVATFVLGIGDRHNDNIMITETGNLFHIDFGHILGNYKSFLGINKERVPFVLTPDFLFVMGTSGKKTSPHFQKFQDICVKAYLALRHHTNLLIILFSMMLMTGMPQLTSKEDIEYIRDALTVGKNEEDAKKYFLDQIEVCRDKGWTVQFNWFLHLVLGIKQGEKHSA
Sequence of Phosphatidylinositol 4,5-bisphosphate 3-kinase catalytic subunit alpha isoform (P42336 whole entry, canonical isoform): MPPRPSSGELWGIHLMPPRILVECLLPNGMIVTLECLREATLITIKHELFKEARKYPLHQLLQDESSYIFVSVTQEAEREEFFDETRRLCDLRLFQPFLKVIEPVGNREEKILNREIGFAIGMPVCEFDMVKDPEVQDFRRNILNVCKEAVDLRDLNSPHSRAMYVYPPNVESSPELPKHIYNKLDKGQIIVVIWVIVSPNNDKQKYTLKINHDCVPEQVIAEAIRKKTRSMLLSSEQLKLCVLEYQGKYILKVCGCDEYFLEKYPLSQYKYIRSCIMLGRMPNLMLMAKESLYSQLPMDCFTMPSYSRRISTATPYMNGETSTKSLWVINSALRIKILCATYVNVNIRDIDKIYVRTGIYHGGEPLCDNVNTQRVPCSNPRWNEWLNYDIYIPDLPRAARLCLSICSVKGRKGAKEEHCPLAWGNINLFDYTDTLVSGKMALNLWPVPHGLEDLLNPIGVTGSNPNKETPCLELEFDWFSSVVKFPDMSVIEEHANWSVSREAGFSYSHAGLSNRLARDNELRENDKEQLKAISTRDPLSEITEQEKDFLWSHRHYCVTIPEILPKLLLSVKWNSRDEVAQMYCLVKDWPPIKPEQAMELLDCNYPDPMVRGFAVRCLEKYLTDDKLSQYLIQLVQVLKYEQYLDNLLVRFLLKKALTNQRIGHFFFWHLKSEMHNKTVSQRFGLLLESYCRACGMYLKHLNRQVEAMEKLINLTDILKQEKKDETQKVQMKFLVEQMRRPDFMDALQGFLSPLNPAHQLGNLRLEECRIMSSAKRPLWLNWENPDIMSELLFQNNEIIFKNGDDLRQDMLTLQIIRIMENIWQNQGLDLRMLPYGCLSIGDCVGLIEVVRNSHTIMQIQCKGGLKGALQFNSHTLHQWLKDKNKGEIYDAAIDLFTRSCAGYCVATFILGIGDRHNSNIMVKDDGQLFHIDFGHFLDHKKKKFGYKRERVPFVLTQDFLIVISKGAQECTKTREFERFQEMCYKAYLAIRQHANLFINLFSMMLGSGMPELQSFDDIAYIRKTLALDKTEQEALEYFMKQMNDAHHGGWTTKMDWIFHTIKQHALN

For orientation: solubility means how much of the substance goes into solution per volume. As to `Cc1[nH]c2ccc(Br)cc2c1/C=C1\Oc2cc(O)cc(O)c2C1=O`, the solubility in data set [1] was 1 µg/mL (≈ 2.59 µM).
By IC50 is commonly meant the concentration at which inhibition is half-maximal. By inhibition is commonly meant how much of the control response was suppressed. `COc1ccc2[nH]c(C)c(/C=C3\Oc4cc(O)cc(O)c4C3=O)c2c1`: the IC50 in [2] came to 25 nM; in the data set on Caco-2, 9000 nM; in the data set with PC-3, 4000 nM; in data set [3], 3 nM; in data set [4], 3 nM; in the data set with LoVo, 3600 nM. Besides, at CYP3A4, the inhibition at 3 µM was determined as 79%. Also, the solubility in data set [1] is 1 µg/mL (≈ 2.96 µM).
As for `O=C1/C(=C/c2c(-c3ccccc3)[nH]c3ccccc23)Oc2cc(O)cc(O)c21`, the concentration for half-maximal inhibition (IC50) in [2] came to 2780 nM; in data set [3], 130 nM; in [4], 1030 nM. This molecule registered a solubility in data set [1] of 1 µg/mL (≈ 2.71 µM).
With `O=C1/C(=C/c2c(-c3ccccn3)[nH]c3ccccc23)Oc2cc(O)cc(O)c21`, the IC50 is 22 nM in data set [3] and 3650 nM in data set [4]. In [1], this molecule returned a solubility of 3 µg/mL (≈ 8.1 µM).
In turn, `O=C1/C(=C/c2c(-c3ccc(F)cc3)[nH]c3ccccc23)Oc2cc(O)cc(O)c21` displayed a solubility in data set [1] of 1 µg/mL (≈ 2.58 µM).
Regarding `COc1ccc2c(c1)c(/C=C1\Oc3cc(O)cc(O)c3C1=O)c(C)n2C`, the 50% inhibitory concentration (IC50) in data set [2] is 54 nM; in the data set with Caco-2 it was 7200 nM; with PC-3 it was 1300 nM; in [3], 4 nM; in data set [4], 7 nM; with LoVo, 2500 nM. For the same molecule, the inhibition at 3 µM against CYP3A4 amounted to 75%. Moreover, the solubility in [1] is 1 µg/mL (≈ 2.85 µM).
In [1], `O=C1/C(=C/c2c(-c3ccc4ccccc4c3)[nH]c3ccccc23)Oc2cc(O)cc(O)c21` showed a solubility of 1 µg/mL (≈ 2.38 µM).
Turning to `COc1ccc2c(c1)c(/C=C1\Oc3cc(O)cc(O)c3C1=O)c(C)n2CCN1CCOCC1`, the 50% inhibitory concentration (IC50) in [2] came to 155 nM; in the data set with Caco-2, 2000 nM; with PC-3, 1500 nM; in data set [3] it was 9 nM; in [4], 11 nM; in the data set with LoVo, 2300 nM. The inhibition at 3 µM against CYP3A4 came out at 64%. In data set [1], this molecule had a solubility of 6 µg/mL (≈ 13.3 µM).
`COc1ccc2[nH]c(-c3ccccc3)c(/C=C3\Oc4cc(O)cc(O)c4C3=O)c2c1`: the half-maximal inhibitory concentration (IC50) in [2] stood at 11 nM; in the data set on Caco-2 it was 2100 nM; with PC-3, 800 nM; in data set [3], 10 nM; in data set [5], 385 nM; in the data set on LoVo, 1200 nM. The molecule also displayed an inhibition at 3 µM at CYP3A4 of 77%.
Regarding `Cn1c(-c2ccccc2)c(/C=C2\Oc3cc(O)cc(O)c3C2=O)c2ccccc21`, the half-inhibitory concentration (IC50) was 96 nM in data set [3] and 2670 nM in [4]. In data set [1], the solubility was determined as 2 µg/mL (≈ 5.22 µM).
`COc1ccc2c(c1)c(/C=C1\Oc3cc(O)cc(O)c3C1=O)c(C)n2CCN1CCN(C)CC1`: the IC50 amounted to 473 nM in data set [2]; 4700 nM with Caco-2; 2400 nM in the data set with PC-3; 11 nM in data set [3]; 5 nM in [4]; 2200 nM with LoVo. In addition, in [1], the solubility was determined as 30 µg/mL (≈ 64.7 µM).
In the case of `COc1ccc2c(c1)c(/C=C1\Oc3cc(O)cc(O)c3C1=O)c(C)n2CCN(C)C`, the IC50 came out at 283 nM in data set [2]; 2800 nM in the data set on Caco-2; 1800 nM with PC-3; 18 nM in [3]; 9 nM in data set [4]; 1700 nM with LoVo. Also, the concentration in solution in [1] (solubility) came to 1 µg/mL (≈ 2.45 µM).
For the molecule `COc1ccc2c(c1)c(/C=C1\Oc3cc(O)cc(O)c3C1=O)cn2CCCN(C)C`, the IC50 in data set [2] was found to be 2420 nM; in [3] it was 2120 nM; in [4], 40 nM. The same molecule showed a solubility in [1] of 32 µg/mL (≈ 78.3 µM).
With `Cn1cc(/C=C2\Oc3cc(O)cc(O)c3C2=O)c2ccccc21`, the IC50 in data set [3] came to 800 nM. In data set [1], this molecule yielded a solubility of 2 µg/mL (≈ 6.51 µM).
For `O=C1/C(=C/c2c[nH]c3ccc(Cl)cc23)Oc2cc(O)cc(O)c21`, the solubility in data set [1] was determined as 1 µg/mL (≈ 3.05 µM).
Take `COc1ccc2c(c1)c(/C=C1\Oc3cc(O)cc(O)c3C1=O)cn2CCCN1CCN(CCO)CC1`: the half-inhibitory concentration (IC50) in [2] came to 1360 nM; in [3] it was 1650 nM; in data set [4], 37 nM. The same molecule showed a solubility in data set [1] of 25 µg/mL (≈ 50.7 µM).
`COc1ccc2c(c1)c(/C=C1\Oc3cc(O)cc(O)c3C1=O)c(C)n2CCCN(C)C`: the IC50 amounted to 404 nM in [2]; 9300 nM in the data set with Caco-2; 2800 nM in the data set on PC-3; 118 nM in [3]; 5700 nM with LoVo. Also, the solubility in data set [1] was 32 µg/mL (≈ 75.7 µM).
In the case of `O=C1/C(=C/c2c(-c3ccc(Cl)cc3)[nH]c3ccccc23)Oc2cc(O)cc(O)c21`, in [1], the solubility was 1 µg/mL (≈ 2.48 µM).
As to `COc1ccc2[nH]cc(/C=C3\Oc4cc(O)cc(O)c4C3=O)c2c1`, the inhibition at 3 µM at CYP3A4 was 58%. This molecule also displayed a solubility in data set [1] of 12 µg/mL (≈ 37.1 µM).
Take `COc1ccc2c(c1)c(/C=C1\Oc3cc(O)cc(O)c3C1=O)c(C)n2CCCN1CCOCC1`: the IC50 in data set [2] was determined as 76 nM; in the data set on Caco-2 it was 4700 nM; in the data set with PC-3, 2400 nM; in [3], 18 nM; in [4], 8 nM; in the data set with LoVo it was 4600 nM. This molecule showed an inhibition at 3 µM against CYP3A4 of 68%. In data set [1], this molecule showed a solubility of 1 µg/mL (≈ 2.15 µM).
In the case of `COc1ccc2c(c1)c(/C=C1\Oc3cc(O)cc(O)c3C1=O)cn2CCCN1CCOCC1`, the figures for the IC50 in [2], in data set [3] and in [4] were 646 nM, 430 nM and 42 nM, respectively. On CYP3A4, the inhibition at 3 µM turned out to be 42%. Besides, the solubility in data set [1] turned out to be 3 µg/mL (≈ 6.66 µM).
Consider `COc1ccc2[nH]c(-c3cccnc3)c(/C=C3\Oc4cc(O)cc(O)c4C3=O)c2c1`, for which the IC50 in data set [2] is 9 nM; with Caco-2, 7500 nM; in the data set on PC-3, 1900 nM; in data set [3], 1 nM; in data set [4], 1 nM; in the data set on LoVo it was 4700 nM. Further, at CYP3A4, testing at 3 µM gave an inhibition of 57%. In data set [1], this molecule gave a solubility of 1 µg/mL (≈ 2.5 µM).
Regarding `COc1ccc2c(c1)c(/C=C1\Oc3cc(O)cc(O)c3C1=O)cn2C`, the concentration for half-maximal inhibition (IC50) in data set [2] was 587 nM; in data set [3] it was 62 nM; in data set [4] it was 106 nM. In [1], this molecule came in with a solubility of 1 µg/mL (≈ 2.96 µM).
Turning to `COc1ccc2c(c1)c(/C=C1\Oc3cc(O)cc(O)c3C1=O)c(C)n2CCCN1CCN(C)CC1`, the IC50 in data set [2] was found to be 402 nM; with Caco-2 it was 10000 nM; in the data set on PC-3 it was 9500 nM; in [3], 153 nM; in [4], 15 nM; in the data set with LoVo, 7500 nM. The solubility in data set [1] was found to be 10 µg/mL (≈ 20.9 µM).
Take `COc1ccc2c(c1)c(/C=C1\Oc3cc(O)cc(O)c3C1=O)c(C)n2CCCN1CCN(CCO)CC1`: the half-maximal inhibitory concentration (IC50) in [2] is 109 nM; with Caco-2, 10000 nM; in the data set with PC-3, 10000 nM; in data set [3] it was 108 nM; in data set [4], 6 nM; in the data set with LoVo, 10000 nM. Also, the solubility in data set [1] came to 36 µg/mL (≈ 70.9 µM).
As for `O=C1/C(=C/c2c[nH]c3ccccc23)Oc2cc(O)cc(O)c21`, the IC50 was 9200 nM in [3] and 6750 nM in data set [4]. In addition, in [1], the concentration in solution (solubility) came to 14 µg/mL (≈ 47.7 µM).
